This passage reports folding enthalpy and Tm results from the array DNA melting data of Ke et al. (doi:10.1101/2024.01.08.574731).

Data set [1] in a line: folding enthalpy; higher = less favourable; fluorescence melt of hairpins on a sequencing array, two-state fit. The conditions noted are these: sodium 0.088 M. The gist of the method:
(§1)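 To match UV melts, fitted temperatures were raised by 9.35 °C. These fits were bootstrapped two-state models that gave melting temperature and folding enthalpy, combined by inverse variance over four replicates. The input was normalised Cy3 fluorescence of library hairpins with annealed Cy3 and quencher oligos on a sequenced MiSeq flow cell, imaged in 50 mM Na-HEPES pH 8.0, 25 mM NaCl in 2.5 °C steps up to 60 °C.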

Data set [2] can be described thus: melting temperature; fluorescence melt of hairpins on a sequencing array, two-state fit, raised by 9.35 °C to match UV melts. The conditions noted are these: sodium 0.088 M. The gist of the method:
as §1

For GAGCTCCCGAAAGGGCTC (((..(((....)))))), in data set [1], the folding enthalpy was -17.7 kcal/mol. Besides, in data set [2], the Tm was 44.4 °C.
On the same counts, the results for GAGCTGCGAAAGCACCTC (((.(((....))).))) are -17 kcal/mol and 39.7 °C.
Take GAGCTTGGAAACAAGCCC (.(((((....))))).): the folding enthalpy in data set [1] is -13.2 kcal/mol. The Tm in data set [2] turned out to be 42.8 °C.
On the same counts, the results for GAGCTTGGAAACAAGTTC ((.((((....)))).)) are -25.9 kcal/mol and 44.1 °C.
On the same counts, the results for GAGGAACGAAAGTTCTC (((.(((....)))))) are -13.6 kcal/mol and 38.9 °C.
For GAGGAACGAAAGTTTCTC (((.(((....))).))), the folding enthalpy in data set [1] is -35.9 kcal/mol. For the same sequence, the Tm in data set [2] was 49.9 °C.
As to GAGGAAGGAAACTCCCTC ((((.((....)).)))), the folding enthalpy in data set [1] was -25 kcal/mol. For the same sequence, the Tm in data set [2] stood at 32.1 °C.
GAGGAAGGAAACTTCCTC (((((((....))))))): in data set [1], the folding enthalpy is -35.5 kcal/mol. In addition, in data set [2], the Tm stood at 59 °C.
On to GAGGACGAAAGTCAACTC ((((((....)))..))), for which the folding enthalpy in data set [1] was -19.7 kcal/mol. Also, in data set [2], the Tm was found to be 38.2 °C.
On the same counts, the results for GAGGACGCGAAAGCGCTC (((..(((....)))))) are -12.9 kcal/mol and 36.9 °C.
For GAGGACGGAAACGTCCCC (.(((((....))))).) the same measures were -10.4 kcal/mol and 42.3 °C.
Take GAGGAGGGAAACCCCCTC ((((.((....)).)))): the folding enthalpy in data set [1] is -26 kcal/mol. Further, the Tm in data set [2] is 46.5 °C.
On the same counts, the results for GAGGAGGGAAACCTCCCC (.(((((....))))).) are -11.8 kcal/mol and 40.9 °C.
On the same counts, the results for GAGGAGGGAAACCTTCTC (((.(((....))).))) are -27.3 kcal/mol and 42.7 °C.
For the sequence GAGGATCCGAAAGGACTC (((..(((....)))))), the folding enthalpy in data set [1] is -13.3 kcal/mol. Further, the Tm in data set [2] came to 30.6 °C.
On the same counts, the results for GAGGATGGAAACGTCTTC ((.((.(....).)).)) are -13.1 kcal/mol and 32.9 °C.
For GAGGCAGGAAACTGTCTC (((.(((....))).))) the same measures were -34.1 kcal/mol and 50.2 °C.
For GAGGCCACGAAAGTGCTC (((..(((....)))))) the same measures were -10.9 kcal/mol and 32 °C.
Turning to GAGGCCGAAAGGCCCTC ((((((....))).))), the folding enthalpy in data set [1] was -9.16 kcal/mol. For the same sequence, the Tm in data set [2] was 58 °C.
On the same counts, the results for GAGGCCGAAAGGCTCTC ((((((....))).))) are -17.9 kcal/mol and 54.7 °C.
Consider GAGGCCGAAAGGCTTCTC ((((((....)))..))), for which the folding enthalpy in data set [1] is -19.1 kcal/mol. Further, the Tm in data set [2] came to 54.9 °C.
For GAGGCCGGAAACAGCCCC (.(((.(....).))).) the same measures were -10.6 kcal/mol and 27.2 °C.
On the same counts, the results for GAGGCCGGAAACAGCCTC (((((.(....).))))) are -27.5 kcal/mol and 50.2 °C.
Take GAGGCCGGAAACGACCCC (.((.((....)).)).): the folding enthalpy in data set [1] was -19.7 kcal/mol. Also, the Tm in data set [2] was 30.6 °C.
For GAGGCCGGAAACGGCTTC ((.((((....)))).)) the same measures were -16.9 kcal/mol and 55.9 °C.
Turning to GAGGCGACGAAAGTCCTC (((..(((....)))))), the folding enthalpy in data set [1] was -12.6 kcal/mol. Besides, the Tm in data set [2] amounted to 38.1 °C.
On the same counts, the results for GAGGCGCCGAAAGGCCTC (((..(((....)))))) are -13.3 kcal/mol and 44.3 °C.
On the same counts, the results for GAGGCTGGAAACAGCTTC ((.((((....)))).)) are -19.8 kcal/mol and 49 °C.
On the same counts, the results for GAGGCTGGAAACGGCCTC (((((.(....).))))) are -46.4 kcal/mol and 59.6 °C.
Turning to GAGGCTGGAAACGGTCTC (((.(.(....).).))), in data set [1], the folding enthalpy is -28.5 kcal/mol. Also, the Tm in data set [2] amounted to 39.6 °C.
On the same counts, the results for GAGGGAACGAAAGTTCTC (((..(((....)))))) are -13.7 kcal/mol and 37.7 °C.
For GAGGGACGAAAGTCCTC (((.(((....)))))) the same measures were -11.8 kcal/mol and 48.9 °C.
For GAGGGACGAAAGTCTCTC (((.(((....))).))) the same measures were -32.4 kcal/mol and 55.4 °C.
As for GAGGGAGGAAACTCCTTC ((.((((....)))).)), the folding enthalpy in data set [1] is -19.7 kcal/mol. The Tm in data set [2] was 38.3 °C.
For GAGGGAGGAAACTCTCTC (((.(((....))).))) the same measures were -24.6 kcal/mol and 44.2 °C.
For GAGGGAGGAAACTTCCTC ((((.((....)).)))) the same measures were -25.6 kcal/mol and 45.6 °C.
As to GAGGGCCCGAAAGGGCTC (((..(((....)))))), the folding enthalpy in data set [1] was -8.22 kcal/mol. The Tm in data set [2] stood at 43.9 °C.
On to GAGGGCGAAAGCCACTC ((((((....))).))), for which the folding enthalpy in data set [1] is -13.7 kcal/mol. Besides, in data set [2], the Tm turned out to be 53.4 °C.
On the same counts, the results for GAGGGCGAAAGCCCCTC ((((((....))).))) are -9.57 kcal/mol and 57.1 °C.
As to GAGGGCGAAAGCCGTCTC ((((((....)))..))), the folding enthalpy in data set [1] is -20.4 kcal/mol. Also, the Tm in data set [2] stood at 59 °C.
On the same counts, the results for GAGGGCGAAAGCCTGCTC ((((((....)))..))) are -12.4 kcal/mol and 42.5 °C.
For the sequence GAGGGCGGAAACGTCCTC ((((.((....)).)))), the folding enthalpy in data set [1] is -47 kcal/mol. Further, the Tm in data set [2] worked out at 59.1 °C.
On the same counts, the results for GAGGGGAAACCCTC (((((....))))) are -24.7 kcal/mol and 54 °C.
On the same counts, the results for GAGGGGCGAAAGCCCTC (((.(((....)))))) are -10.1 kcal/mol and 55.5 °C.
On the same counts, the results for GAGGGGGGAAACCCTCTC (((.(((....))).))) are -27.6 kcal/mol and 53.7 °C.
For GAGGGGGGAAACTCCCTC (((((.(....).))))), the folding enthalpy in data set [1] was -34.3 kcal/mol. In addition, in data set [2], the Tm was 53.2 °C.
On to GAGGGTACGAAAGTACTC (((..(((....)))))), for which the folding enthalpy in data set [1] was -11.9 kcal/mol. For the same sequence, the Tm in data set [2] is 36.9 °C.
For GAGGGTGGAAACACCCCC (.(((((....))))).) the same measures were -10.7 kcal/mol and 44.8 °C.
For the sequence GAGGGTGGAAACACCTTC ((.((((....)))).)), the folding enthalpy in data set [1] is -15.9 kcal/mol. Moreover, the Tm in data set [2] came to 47 °C.
On the same counts, the results for GAGGGTGGAAACATCCTC ((((.((....)).)))) are -38.8 kcal/mol and 50.5 °C.
For GAGGTAACGAAAGTTCTC (((..(((....)))))) the same measures were -11.1 kcal/mol and 29 °C.
On the same counts, the results for GAGGTACCGAAAGGTCTC (((..(((....)))))) are -17.5 kcal/mol and 31.4 °C.
Turning to GAGGTAGAAATACCTC ((((((....)))))), the folding enthalpy in data set [1] was -33.5 kcal/mol. Besides, the Tm in data set [2] was found to be 50.2 °C.
On the same counts, the results for GAGGTAGGAAACCACCTC (((((.(....).))))) are -31 kcal/mol and 42.2 °C.
As to GAGGTAGGAAACTGCTTC ((.(.((....)).).)), the folding enthalpy in data set [1] was -15.6 kcal/mol. In addition, the Tm in data set [2] turned out to be 26.7 °C.
